Casp6 inh: inhibitors of human caspase-6; P55212; purified caspase-6, Z-VEID-R110 cleavage fluorescence; inhibition, % at 12.5 µM; 0.53% of 350,000 active; AID 686996;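 active means mean inhibition across replicates at least about 35%, with every replicate also reaching that limit, limit read from the data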;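 further: 0% = median of neutral control wells and 100% = no fluorescence left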
Target sequence (P55212 24-179 limits assumed): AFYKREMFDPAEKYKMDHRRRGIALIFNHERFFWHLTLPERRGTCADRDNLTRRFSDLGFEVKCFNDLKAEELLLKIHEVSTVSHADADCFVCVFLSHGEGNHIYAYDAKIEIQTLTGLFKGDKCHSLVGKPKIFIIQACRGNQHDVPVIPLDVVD
Target sequence (P55212 194-293 limits assumed): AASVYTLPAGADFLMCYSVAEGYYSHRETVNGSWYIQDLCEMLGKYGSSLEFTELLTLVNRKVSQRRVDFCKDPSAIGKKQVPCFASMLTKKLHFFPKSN
ERAP1 inh: blocks human ERAP1 aminopeptidase activity. 0.15% of 340,000 active. recombinant ERAP1, Leu-AMC fluorescence, 60 min. inhibition, % at 10.7 µM. Q9NZ08. AID 652197;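 active means mean replicate inhibition of at least 30%, or all replicates individually reaching that 30% level; inactive means mean below 30% and not every replicate reaching it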;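 further: 0% = neutral control wells and 100% = L-leucinethiol positive control wells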
ARNT-TACC3 inh: disruptors of human ARNT/TACC3 interaction; AID 623870; inhibition, % at 9.99 µM; 0.66% of 390,000 active; Q9Y6A5; AlphaScreen His-ARNT PAS-B/GST-TACC3 binding, luminescence; TACC3 fragment carries E629A point mutation;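 active means mean inhibition of replicates at least 50% and at least half of replicates each reaching 50%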;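 further: 0% = complete ARNT plus TACC3 wells and 100% = ARNT alone without TACC3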
PGC1a acetyl inh: PGC1a acetylation modulation, inhibitor mode. U2OS PGC1a acetylation, AlphaScreen anti-acetyl-lysine; with virally co-expressed GCN5 acetyltransferase. inhibition, % at 15.6 µM. 0.17% of 350,000 active. AID 651687;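 active means every replicate shows inhibition of at least 40%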;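 further: 0% = neutral control wells and 100% = positive control wells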
Ecoli rRNA inh: selective bacterial rRNA inhibition in E. coli. E. coli WT GFP vs humanized-ribosome RFP mutants, fluorescence, 24 h; active compounds read low; DMSO median 0, no signal -100. GFP signal change (wild-type ribosome), % (test concentration not listed). 1.6% of 350,000 active. AID 720706;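 active means significant combined selectivity score with lowered wild-type GFP, culture density cut under 30%, mutant RFP and density less affected; inactive means any of these conditions unmet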
S100A4 inh HTS: S100A4-myosin IIA interaction inhibition; P26447; S100A4/TAMRA-MyoIIA peptide fluorescence polarization; inhibition, % at 10.7 µM; 0.14% of 360,000 active; AID 652163;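 active means mean inhibition of at least 70% across replicates, with every replicate also reaching that level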
Target sequence (P26447 whole entry, looked up): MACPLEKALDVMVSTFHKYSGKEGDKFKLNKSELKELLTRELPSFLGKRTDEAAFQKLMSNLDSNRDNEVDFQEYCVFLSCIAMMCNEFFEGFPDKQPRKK
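Test system: S100A4 monomer protein. Medium: HEPES buffer with Ca2+, pH 7.2. Reagent: fluorescent myosin IIA peptide, 5 nM. Compound dosing: single-point compound testing. Timing: 5 min between mix addition and reading. Benchmarks: DMSO neutral and TFP positive wells.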
Active calls of the source: *; / = no result given. Hits are enriched below; roughly 2.4% of the tested compounds scored in any of these assays.

SMILES | Casp6 inh | ERAP1 inh | ARNT-TACC3 inh | PGC1a acetyl inh | Ecoli rRNA inh | S100A4 inh HTS
Cc1[nH]c(SCC(=O)Nc2cc(S(C)(=O)=O)ccc2Cl)nc1Cc1ccccc1 | -3 | -7 | 31 | / | -22* | -2
COc1ccc(S(=O)(=O)Nc2ccc3c(c2)C(=O)N([C@@H](C)CO)C[C@@H](C)[C@H](CN(C)Cc2ccc4c(c2)OCO4)OCCCC[C@H](C)O3)cc1 | -1 | -2 | 0 | -4 | 4 | 2
CC1=[N+](C)c2c(ccc3cccnc23)C1(C)C | 0 | -2 | 16 | 12 | -37 | 159*
C[C@H]1CN([C@@H](C)CO)S(=O)(=O)c2ccc(-c3ccc(C(=O)N(C)C)cc3)cc2O[C@H]1CN(C)C(=O)C1CCC1 | 4 | -3 | -8 | -10 | -8 | -8
O=C(Nc1nc(-c2ccccn2)cs1)c1cc2ccccc2o1 | 0 | -1 | 66* | / | -54 | 1
Cc1cccc(N=C2NC(=O)/C(=C/c3cccn3C)S2)c1C | 6 | 3 | 4 | 5 | -26* | -16
CCNC(=O)Nc1ccc2c(c1)C(=O)N(C)[C@H]1CC[C@@H](CC(=O)Nc3ccccc3)O[C@@H]1CO2 | 4 | 2 | 1 | 3 | 1 | -10
O=C1CCc2cc(Br)ccc2O1 | 45* | -1 | -24 | 3 | -9 | -5
O=C(NNC(=O)c1cc(-c2cccnc2)nc2ccccc12)Nc1ccc(Cl)cc1 | 10 | -1 | -2 | 7 | -29* | -5
COc1ccc2c3c(n(C)c2c1)[C@@H](CO)N(CC1CC1)CC31CCN(C(=O)c2ccccc2)CC1 | / | / | / | / | 1 | /
CC(=O)N1[C@H](CO)[C@H]2c3ccccc3N(S(=O)(=O)c3ccc(F)cc3)C[C@H]21 | / | / | 3 | -4 | 0 | /
C[C@@H]1CN([C@@H](C)CO)S(=O)(=O)c2ccc(C#Cc3ccncc3)cc2O[C@@H]1CN(C)CC1CC1 | -2 | 0 | 1 | -6 | 3 | -12
NC(=S)NN=Cc1nccc2c(N)cccc12 | 32 | 1 | / | / | -5 | -3
O=C(O)c1cccc(N2C(=O)/C(=C/c3ccc(SCc4ccc(Cl)cc4)o3)SC2=S)c1 | 72* | -1 | -1 | / | 1 | 5
O=C(N/N=C/c1ccc(N2CCOCC2)cc1)c1ccc(NS(=O)(=O)c2cccs2)cc1 | 2 | -2 | 0 | -13 | -6 | -29
Cc1nc(-n2[nH]c3c(c2=O)CCCC3)[nH]c(=O)c1Cc1ccccc1 | / | / | 59* | 11 | / | /
O=C(O)c1ccc(CSc2nnc(-c3ccco3)n2-c2ccccc2)cc1 | -1 | 4 | -2 | 0 | -34* | -7
CCOc1ccc2nc(NC(=O)C34CC5CC(CC(NC(C)=O)(C5)C3)C4)sc2c1 | 3 | -2 | -7 | / | -33* | 2
O=c1[nH]c(C2CCN(S(=O)(=O)c3ccc4c(c3)OCCO4)CC2)nc2c1nnn2Cc1ccccc1F | 1 | 2 | 7 | / | -28* | -4
C[C@H]1CN([C@@H](C)CO)C(=O)c2cccc(NS(C)(=O)=O)c2O[C@H]1CN(C)C | 2 | 2 | -3 | 0 | 0 | 6
Cc1ccc(S(=O)(=O)NN2C(=O)c3ccccc3NC2c2ccccc2)cc1 (stereo not drawn) | 2 | -7 | -3 | -10 | -17 | -5
O=C(CSc1nc2ccc(Cl)cc2[nH]1)NCCc1ccccc1 | -2 | 1 | -5 | / | -9 | 11
C=C[C@]1(C)C=C2CC[C@H]3[C@@](C)(CCC[C@@]3(C)C(=O)O)[C@@H]2CC1 | / | / | -3 | -1 | / | /
CCCNC(=O)N[C@@H]1C=C[C@H](CC(=O)NC2CCCCC2)O[C@@H]1CO | -2 | 1 | 8 | -3 | 0 | 2
CC(C)NC(=O)Nc1ccc2c(c1)CC(=O)N([C@@H](C)CO)C[C@H](C)[C@H](CN(C)S(=O)(=O)c1ccc(F)cc1)O2 | / | / | / | 7 | -1 | /
SMILES | Casp6 inh | ERAP1 inh | ARNT-TACC3 inh | PGC1a acetyl inh | Ecoli rRNA inh | S100A4 inh HTS
Cc1cc(OCCCC(=O)Nc2cccc(-n3cnnn3)c2)ccc1Cl | 0 | -1 | -2 | / | -34* | -6
Cc1cccc(NC(=O)CCCCCN2C(=O)[C@@H]3Cc4ccccc4CN3C2=O)c1 | 2 | 3 | -4 | -8 | -5 | 1
O=C1c2ccccc2NC(c2cccc(O)c2)N1NS(=O)(=O)c1ccccc1 (stereo not drawn) | 1 | 38* | -11 | 0 | -2 | -2
C[C@@H]1CN([C@H](C)CO)C(=O)Cc2cc(NC(=O)C3CC3)ccc2O[C@@H]1CN(C)Cc1ccc(Cl)c(Cl)c1 | -2 | -7 | 15 | -4 | -17 | -5
CS(=O)(=O)N1CC2(C1)[C@@H](c1ccccc1)[C@@H](CO)N2Cc1ccccc1 | 2 | 1 | / | 2 | -5 | -20
O=C1c2ccccc2S(=O)(=O)c2cc(N3CCC(C(=O)N4CCCCC4)CC3)ccc21 | 0 | -3 | / | / | -21* | -5
CCOc1ccc(NC(=O)CSc2ccc(-c3ccccn3)nn2)cc1 | / | / | 26* | / | / | /
Cc1ccccc1S(=O)(=O)N[C@@H]1CC[C@@H](CCn2cc(Cc3ccccc3)nn2)O[C@H]1CO | 2 | 3 | -5 | 61* | -5 | 15
COc1cc(-c2nnc(COC(=O)c3cc(C)no3)o2)cc(OC)c1OC | 2 | -4 | 10 | / | -2 | -6
COc1ccc(-n2c(N)c(C(=O)NCc3ccco3)sc2=S)cc1 | / | / | -6 | -5 | / | /
COc1cccc(-c2ccc3c(c2)[C@@H]2[C@@H](CCN2C(=O)c2cnccn2)[C@@H](CO)N3)c1 | -1 | 0 | 9 | 18 | 0 | 5
C=CCc1cccc(/C=N/NC(=O)CNc2ccccc2)c1O | / | / | 0 | 3 | / | /
CC=Cc1ccc2n(c1=O)C[C@@H]1[C@@H](CO)[C@H](C(=O)N(C)C)N(CCC(F)(F)F)[C@H]21 (mixture of isomers) | -2 | -2 | 1 | / | 3 | 6
CCOc1ccccc1N1CCN(C(=O)C2=CC=CN3CCS(=O)(=O)N=C23)CC1 | 4 | 56* | 3 | 1 | 13 | 1
Cc1cc(/C=C2/NC(=O)NC2=O)c(C)n1-c1ccncc1 | 1 | 0 | 3 | / | -28* | -5
CC(C)Cn1c(SC(C)C(=O)Nc2ccc(N3CCOCC3)cc2)nc2ccccc21 (stereo not drawn) | 2 | 1 | 9 | / | 5 | 1
O=P(O)(c1ccccc1)c1ccccc1O | / | / | -6 | 43 | / | /
CC1CCCC(NC(=O)CSc2ccc(F)cc2)C1C (stereo not drawn) | 0 | 7 | -3 | 2 | 8 | -9
CCn1nc(C)c(NC(=O)CSc2nnc(-c3ccco3)n2C)c1C | / | / | -1 | 9 | / | /

Bioassay records: PubChem BioAssay, Broad Institute
